Test results as given in ChEMBL document CHEMBL1121573, “2-(Aminomethyl)phenols, a new class of saluretic agents. 1. Effects of nuclear substitution” (J Med Chem, 1980).

Test system: not listed separately
Assay: Evaluated for salidiuretic activity measured as sodium ion excretion in Rat, administered orally at a dose of 16.5 mg/kg
Type: organism-based
Design: dose 16.5 mg/kg
Conditions: Urine
Summary of the method: (§1)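 Female Charles-River rats (150–170 g), overnight on sugar diet with water ad libitum. Compound dissolved in DMF, diluted with water containing Tween 80 (final 4% DMF), given po in 5.0 mL; concurrent vehicle placebo. Three rats per metabolism cage; 0–5 h urine analysed for Na+, K+, Cl-. Values: mequiv × 100 per cage, geometric means of three cages per dose; scored 0–6 by Na+.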

**Q.** With `CCc1cc(Cl)c(O)c(CN)c1.Cl` as the compound, how does the Diuretic activity read?
**A.** 2.7

**Q.** For `CC(C)(C)c1cc(F)c(O)c(CN)c1.Cl`, which Diuretic activity is on record?
**A.** 2.7

**Q.** With `CCC(C)(C)c1cc(I)c(O)c(CN)c1.Cl` as the compound, how does the Diuretic activity read?
**A.** 1.4

Test system: Canis familiaris
Assay: Compound administered intravenously at a dose of 5 mg/kg was evaluated for salidiuretic activity measured as sodium ion excretion in Dog
Type: ADME, organism-based, Canis lupus familiaris, Urine
Design: dose 5 mg/kg, route intravenous
Conditions: in vivo, iv
Summary of the method: (§2)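 Conditioned female mongrel dogs, postabsorptive, water-loaded (500 mL po) 1 h before sodium pentobarbital anesthesia (30 mg/kg iv). Bladder catheter; creatinine 4 g sc; phosphate–mannitol buffer pH 7.4 infused (3.0 mL/min) throughout. […] Urine Na+ measured; response scored 0–6.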

**Q.** For `C=C(CC)C(=O)c1ccc(OCC(=O)O)c(Cl)c1Cl` [ETHACRYNIC ACID], which Diuretic activity is on record?
**A.** > 900

**Q.** Which Diuretic activity does the source give for `CCc1cc(Cl)c(O)c(CN)c1.Cl` here?
**A.** > 900

**Q.** For `CC(C)(C)c1cc(F)c(O)c(CN)c1.Cl`, which Diuretic activity is on record?
**A.** > 900

Test system: Canis familiaris
Assay: Compound administered intravenously was evaluated for salidiuretic activity measured as sodium ion excretion in Dog; Value ranges from 0-99
Type: ADME, organism-based, Canis lupus familiaris, Urine
Conditions: in vivo, iv
Summary of the method: as §2

**Q.** For `Cc1cc(N)c(C)c(CN)c1O.Cl.Cl`, which Diuretic activity is on record?
**A.** 0

**Q.** With `CCCc1cc(C(C)(C)C)cc(CN)c1O.Cl` as the compound, how does the Diuretic activity read?
**A.** 0

**Q.** For `Cl.NCc1cc(CN)c(Cl)c(Cl)c1O`, which Diuretic activity is on record?
**A.** 0

**Q.** For `CC(C)(C)c1cc(CN)c(O)c(C(C)(C)C)c1`, which Diuretic activity is on record?
**A.** 0

**Q.** With `Cc1c(Cl)cc(CN)c(O)c1C.Cl` as the compound, how does the Diuretic activity read?
**A.** 0

**Q.** Which Diuretic activity does the source give for `CC(C)(C)CC(C)(C)c1cc(Cl)c(O)c(CN)c1.Cl` here?
**A.** 0

**Q.** With `Cc1cc(O)c(CN)c(C)c1C.Cl` as the compound, how does the Diuretic activity read?
**A.** 0

**Q.** For `Cc1cc(Cl)c(C)c(CN)c1O.Cl`, which Diuretic activity is on record?
**A.** 0

Test system: Canis familiaris
Assay: Compound administered intravenously was evaluated for salidiuretic activity measured as sodium ion excretion in Dog; Value ranges from 250-399
Type: ADME, organism-based, Canis lupus familiaris, Urine
Conditions: in vivo, iv
Summary of the method: as §2

**Q.** Which Diuretic activity does the source give for `Cc1cc(Cl)c(Cl)c(CN)c1O.Cl` here?
**A.** 250

**Q.** With `CC(=O)c1cc(C(C)(C)C)cc(CN)c1O.Cl` as the compound, how does the Diuretic activity read?
**A.** 250

**Q.** Which Diuretic activity does the source give for `COc1cc(Cl)c(OC)c(CN)c1O.Cl` here?
**A.** 250

**Q.** With `CCCCCC(C)c1cc(C)c(O)c(CN)c1.Cl` (stereo unspecified) as the compound, how does the Diuretic activity read?
**A.** 250

**Q.** For `COc1c(C(C)(C)C)cc(Cl)c(O)c1CN.Cl`, which Diuretic activity is on record?
**A.** 250

**Q.** Which Diuretic activity does the source give for `Cl.NCc1cc(-c2ccccc2)cc(Cl)c1O` here?
**A.** 250

**Q.** For `CCOc1cc(Cl)c(O)c(CN)c1.Cl`, which Diuretic activity is on record?
**A.** 250

**Q.** For `COc1c(C)c(OC)c(CN)c(O)c1Cl`, which Diuretic activity is on record?
**A.** 250

Test system: Canis familiaris
Assay: Compound administered intravenously at a dose of 5 mg/kg was evaluated for salidiuretic activity measured as sodium ion excretion in Dog; Value ranges from 0-99
Type: ADME, organism-based, Canis lupus familiaris, Urine
Design: dose 5 mg/kg, route intravenous
Conditions: in vivo, iv
Summary of the method: as §2

**Q.** Which Diuretic activity does the source give for `Cl.NCc1cc(F)cc(Cl)c1O` here?
**A.** 0

**Q.** With `CCc1cc(CN)c(O)c(CN)c1.Cl` as the compound, how does the Diuretic activity read?
**A.** 0

**Q.** With `CC(C)(C)c1cc(O)c(CN)c(C(C)(C)C)c1.Cl` as the compound, how does the Diuretic activity read?
**A.** 0

**Q.** Which Diuretic activity does the source give for `CCCCc1ccc(O)c(CN)c1.Cl` here?
**A.** 0

Test system: Rattus norvegicus
Assay: Evaluated for salidiuretic activity measured as sodium ion excretion in Rat, administered orally at a dose of 50 mg/kg
Type: functional, Urine
Design: unit not given beside the values
Conditions: route oral
Summary of the method: as §1

**Q.** For `Cc1c(Cl)c(C)c(CN)c(O)c1CN.Cl.Cl`, which Diuretic activity is on record?
**A.** <0.2

**Q.** With `C=C(CC)C(=O)c1ccc(OCC(=O)O)c(Cl)c1Cl` [ETHACRYNIC ACID] as the compound, how does the Diuretic activity read?
**A.** <0.3

**Q.** With `CCOC(=O)c1cc(I)c(O)c(CN)c1.Cl` as the compound, how does the Diuretic activity read?
**A.** 1.8

**Q.** With `CCCCc1ccc(O)c(CN)c1.Cl` as the compound, how does the Diuretic activity read?
**A.** <0.3

**Q.** For `CCc1cc(Cl)c(O)c(CN)c1.Cl`, which Diuretic activity is on record?
**A.** 3.3

**Q.** With `CC(C)(C)c1cc(F)c(O)c(CN)c1.Cl` as the compound, how does the Diuretic activity read?
**A.** 3.3

**Q.** For `CCC(C)(C)c1cc(I)c(O)c(CN)c1.Cl`, which Diuretic activity is on record?
**A.** 2.4

Test system: Canis familiaris
Assay: Salidiuretic activity in dog following i.v. dosing at 5 mg/kg
Type: functional, Canis lupus familiaris, Urine
Design: unit not given beside the values
Conditions: route intravenous
Summary of the method: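 Conditioned female mongrel dogs, postabsorptive, got a 500 mL oral water load 1 h before pentobarbital anesthesia (30 mg/kg iv). After replicate 15-min control collections, compound was given as an iv stat injection.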

**Q.** For `Cl.NCc1cc(Cl)cc(C(=O)O)c1O`, which Diuretic activity is on record?
**A.** 250

**Q.** Which Diuretic activity does the source give for `CCCc1cc(CN)c(O)c(OC)c1.Cl` here?
**A.** 250

**Q.** For `CC(C)(c1ccccc1)c1ccc(O)c(CN)c1.Cl`, which Diuretic activity is on record?
**A.** 250

**Q.** Which Diuretic activity does the source give for `Cl.NCc1cc(Cl)cc(-c2ccccc2)c1O` here?
**A.** 250

**Q.** With `CCCc1cc(CN)c(O)c(CCC)c1.Cl` as the compound, how does the Diuretic activity read?
**A.** 250

**Q.** For `CCCc1ccc(O)c(CN)c1.Cl`, which Diuretic activity is on record?
**A.** 250

**Q.** Which Diuretic activity does the source give for `Cc1c(Cl)ccc(O)c1CN.Cl` here?
**A.** 250

**Q.** With `CCOC(=O)c1cc(I)c(O)c(CN)c1.Cl` as the compound, how does the Diuretic activity read?
**A.** 250

**Q.** Which Diuretic activity does the source give for `Cl.NCc1cc(Cl)cc(F)c1O` here?
**A.** 250

Test system: not listed separately
Assay: Compound administered orally at a dose of 5 mg/kg was evaluated for salidiuretic activity measured as sodium ion excretion in Rat
Type: organism-based
Design: dose 5 mg/kg
Conditions: Urine
Summary of the method: as §1

**Q.** With `CCc1cc(Cl)c(O)c(CN)c1.Cl` as the compound, how does the Diuretic activity read?
**A.** 1.4

**Q.** Which Diuretic activity does the source give for `CC(C)(C)c1cc(F)c(O)c(CN)c1.Cl` here?
**A.** 1.4

**Q.** For `CCC(C)(C)c1cc(I)c(O)c(CN)c1.Cl`, which Diuretic activity is on record?
**A.** 0.5

Test system: Canis familiaris
Assay: Compound administered intravenously at a dose of 5 mg/kg was evaluated for salidiuretic activity measured as sodium ion excretion in Dog; Value ranges from 800-899
Type: ADME, organism-based, Canis lupus familiaris, Urine
Design: dose 5 mg/kg, route intravenous; unit not given beside the values
Conditions: in vivo, iv
Summary of the method: as §2

**Q.** For `CCC(C)(C)c1cc(I)c(O)c(CN)c1.Cl`, which Diuretic activity is on record?
**A.** 800

Test system: Rattus norvegicus
Assay: Compound administered orally at a dose of 81 mg/kg was evaluated for salidiuretic activity measured as sodium ion excretion in Rat
Type: ADME, organism-based, Urine
Design: dose 81 mg/kg, route oral; unit not given beside the values
Conditions: in vivo, po
Summary of the method: as §1

**Q.** With `Cc1c(Cl)c(C)c(CN)c(O)c1CN.Cl.Cl` as the compound, how does the Diuretic activity read?
**A.** < 0.3

**Q.** With `C=C(CC)C(=O)c1ccc(OCC(=O)O)c(Cl)c1Cl` [ETHACRYNIC ACID] as the compound, how does the Diuretic activity read?
**A.** < 0.3

**Q.** With `CCOC(=O)c1cc(I)c(O)c(CN)c1.Cl` as the compound, how does the Diuretic activity read?
**A.** 2.4

**Q.** Which Diuretic activity does the source give for `CCCCc1ccc(O)c(CN)c1.Cl` here?
**A.** < 0.3

**Q.** Which Diuretic activity does the source give for `CCC(C)(C)c1cc(I)c(O)c(CN)c1.Cl` here?
**A.** 2.9
